From ChEMBL document CHEMBL4373727, “Thienopyrimidinone Derivatives That Inhibit Bacterial tRNA (Guanine37-N1)-Methyltransferase (TrmD) by Restructuring the Active Site with a Tyrosine-Flipping Mechanism” (J Med Chem, 2019)
Calls of active or inactive are those of the source. Unless noted, no cut-off for these calls is given here.

Key:
[1] = molecular target: T1, tRNA (guanine-N(1)-)-methyltransferase (Pseudomonas aeruginosa (strain ATCC 15692 / DSM 22644 / CIP 104116 / JCM14847 / LMG 12228 / 1C / PRS 101 / PAO1)) (UniProt Q9HXQ1); test: Binding affinity to Pseudomonas aeruginosa tRNA (guanine(37)-N1)-methyltransferase (Leu5 to Asp25 residues) expressed in Escherichia coli BL21 (DE3) Rosetta T1R cells assessed as thermal stabilization of protein by measuring change in melting temperature at 0.1 mM by SYPRO orange based thermal shift assay
T1 sequence (whole entry): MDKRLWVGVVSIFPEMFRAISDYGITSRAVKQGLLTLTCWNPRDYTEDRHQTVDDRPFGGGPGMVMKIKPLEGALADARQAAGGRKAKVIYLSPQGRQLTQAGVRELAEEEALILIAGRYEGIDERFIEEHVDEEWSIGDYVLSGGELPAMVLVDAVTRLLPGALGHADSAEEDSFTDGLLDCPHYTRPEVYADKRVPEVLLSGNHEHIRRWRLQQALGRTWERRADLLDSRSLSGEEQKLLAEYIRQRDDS
Method in brief: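 Thermal shift: 4 μM TrmD with 5× SYPRO Orange and ligand in 50 mM Tris-HCl pH 8, 150 mM NaCl, 1 mM MgCl2, 1 mM DTT, 0.05% Tween-20. Buffer-only control. Heated from 25 to 95 °C in a real-time PCR instrument, and Tm taken as the unfolding midpoint. Ligand levels: SAH 2 mM, inhibitors 0.1 mM.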

Erythrocyte = test: Hemolytic activity in human RBC at 100 uM measured after 1 hr; format: ADME, cell-based
Method in brief: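 Fresh human RBCs were PBS-washed and resuspended to OD600 24, then mixed 1:1 by volume with compound serially diluted in PBS. Incubated 1 h at 37 °C without shaking and centrifuged at 1000g for 15 min. Triton X-100 served as positive control. Run in triplicate.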

[2] = molecular target: T1, tRNA (guanine-N(1)-)-methyltransferase (Pseudomonas aeruginosa (strain ATCC 15692 / DSM 22644 / CIP 104116 / JCM14847 / LMG 12228 / 1C / PRS 101 / PAO1)); test: Inhibition of Pseudomonas aeruginosa tRNA (guanine(37)-N1)-methyltransferase (Leu5 to Asp25 residues) expressed in Escherichia coli BL21 (DE3) Rosetta T1R cells assessed as reduction in S-adenosyl-L-homocysteine production up to 50 uM preincubated for 15 mins followed by 1.5 uM of tRNALeu(CAG) substrate and SAM addition and measured after 45 mins by MTase-Glo assay
Method in brief: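 MTase-Glo luminescence assay. 8 nM TrmD preincubated 15 min at ambient temperature with serially diluted inhibitor (0–500 μM) in 50 mM Tris-HCl pH 8.0, 80 mM NaCl, 1 mM MgCl2, 0.5 mM DTT, 0.01% Triton X-100. Reaction with 2 μM SAM and tRNALeu(CAG), 45 min at 37 °C. Detection 30 min in the dark, SAH read against a standard curve. IC50 by nonlinear regression. Two independent experiments in duplicate.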

Q: Which results are given for `CCCOc1ncnc2scc(C(=O)NCc3ccc(CN4CCOCC4)cc3)c12`?
A: ΔTm [1]: 1 to 2 °C; Activity (Erythrocyte): Non-Toxic; inhibition [2]: inactive

Q: With `COc1ncnc2scc(C(=O)NCc3ccc(CNCc4ccccc4)cc3)c12` as the compound, how does the ΔTm [1] read?
A: 1 to 2 °C

Q: What about the Activity (Erythrocyte) of the same compound?
A: Non-Toxic

Q: And the inhibition [2]?
A: inactive

Q: With `COc1ncnc2scc(C(=O)NCc3ccc(CN4CCOCC4)cc3)c12` as the compound, how does the ΔTm [1] read?
A: 1 to 2 °C

Q: What about the Activity (Erythrocyte) of the same compound?
A: Non-Toxic

Q: And the inhibition [2]?
A: inactive

Q: Which results are given for `CCCCCCCCNCc1ccc(CNC(=O)c2csc3ncnc(OC)c23)cc1`?
A: ΔTm [1]: 1 to 2 °C; Activity (Erythrocyte): Non-Toxic; inhibition [2]: inactive

Q: Which results are given for `CCCOc1ncnc2scc(C(=O)NCc3ccc(CNCc4ccccc4)cc3)c12`?
A: ΔTm [1]: 1 to 2 °C; Activity (Erythrocyte): Non-Toxic; inhibition [2]: inactive
